The EternaBench riboswitch data

System: MS2 coat protein
Test: apparent Kd, MS2 coat protein; higher = weaker binding; RNA-MaP array
Procedure, shortened: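 Apparent Kd values come from the median of binding-curve fits to single clusters. To obtain them, designed RNAs transcribed on an Illumina sequencing chip from sequenced DNA templates were incubated at room temperature with fluorescently labeled MS2 coat protein at 1.5 nM to 3 μM, with or without input ligand, for 0.8–1.5 h at the lowest and 10–20 min at the highest concentrations. Designs measured on fewer than 10 clusters were excluded.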

[1] = designed as: ON switch for flavin mononucleotide, no ligand
[2] = ligand present: flavin mononucleotide, designed as: ON switch for flavin mononucleotide
[3] = designed as: OFF switch for flavin mononucleotide, no ligand
[4] = ligand present: flavin mononucleotide, designed as: OFF switch for flavin mononucleotide

## CGCUAAGAGCGGCACCUCCACAUGAGGAUCACCCAUGUUUGAAGAAGGCCAAUUUACGUAAGACUGGAGGAUAUUCAGGAGAGU
[1]
  apparent Kd: 10.1 nM
[2]
  apparent Kd: 5.9 nM

## CGGGAACGAUAUGAUACCAGCCUGCGAAAGAAUGCUUAGUACAUGAGGAUCACCCAUGUAGGCCCUUGGCAGCAUCGACUCAAGU
Designed as: OFF switch for theophylline, no ligand
  apparent Kd: 14.8 nM
Ligand present: theophylline, designed as: OFF switch for theophylline
  apparent Kd: 19.7 nM

## CGGGCACAUGAGGAUCACCCAUGUAAGGAUAUGAACAGUUUUCACAGAGUUUCACUAUUCAGAAGGUACGUUUC
[3]
  apparent Kd: 24.2 nM
[4]
  apparent Kd: 20.8 nM

## CGUAUAGCAGGAUAUUGCAGCCGGCACAUGAGGAUCACCCAUGUCGAUGGUCCGCCAUAGCAAGAAGGGCUAGUAG
[3]
  apparent Kd: 85.7 nM
[4]
  apparent Kd: 57.1 nM

## CGUCCACAUGAGGAUCACCCAUGUACACGCGAUCAAGGAUAUCGCGAUAACACAAUAGUGCGAGAAGGUGAUGUAC
[1]
  apparent Kd: 148 nM
[2]
  apparent Kd: 79.6 nM

## CGUGGGUGUGAGCCACAUGAGGAUCACCCAUGUCACAACGUGAGAAGGAACAGGCCCUGUGUCGGUUAGGAUAUCAAACCCUUA
[3]
  apparent Kd: 142 nM
[4]
  apparent Kd: 27.3 nM

## CGUUAAGAAUCGGCCGCCACUCCAUACGUGUGAAUCGCGGAUCGACAUGAGGAUCACCCAUGUCGGAGGACCGGGAUCCUCUUUC
Designed as: ON switch for tryptophan, no ligand
  apparent Kd: 35 nM
Ligand present: tryptophan, designed as: ON switch for tryptophan
  apparent Kd: 23.3 nM

## CUAGGCGUGCAGAAGGCGGAAAUAUUUCGUGGCCGAGGAUAUGCUGAUAUAUCGCAAGUGACAUGAGGAUCACCCAUGUGUCUA
[1]
  apparent Kd: 16.6 nM
[2]
  apparent Kd: 14.2 nM

## CUAGUGUGAGGAUAUGAGUCAACCUUUUAGUUCUAAGGAGAUCAGAAGGCACAUGAGGAUCACCCAUGUCAGAA
[3]
  apparent Kd: 33.4 nM
[4]
  apparent Kd: 84 nM

## CUCAAGUAAGGAUAUAUUCACGCUCGUAAUUAGUGUCGCGCAUAGAAGGUACAUGAGGAUCACCCAUGUCAUGU
[4]
  apparent Kd: 18.4 nM

## CUGAAGUAAGGAUAUAUAUACCAUAGACCAUUAAAGACAUUAUAGAAGGUACAUGAGGAUCACCCAUGUGGGAA
[3]
  apparent Kd: 29.9 nM
[4]
  apparent Kd: 26.4 nM

## CUGUACAUGAGGAUCACCCAUGUUAGACCAGCUUAAAAUAUAAGAAGGUUGAGGGCUUGACCAACAAAGGAUAUUAUGUGACCA
[1]
  apparent Kd: 27.7 nM
[2]
  apparent Kd: 18.1 nM

## CUGUUACAUGAGGAUCACCCAUGUGAGCGGUUGCUAGGAUAUCGCCAUUGGUGGUUCGGACGAGAAGGAGCUAAAA
[1]
  apparent Kd: 150 nM
[2]
  apparent Kd: 67.2 nM

## CUUACACAUGAGGAUCACCCAUGUCAUGAUACCAGCCAAUACACUGGCCCUUGGCAGCAUCUCAGCCUCAGCUACAUUGACUGAC
Designed as: ON switch for theophylline, no ligand
  apparent Kd: 19.9 nM
Ligand present: theophylline, designed as: ON switch for theophylline
  apparent Kd: 27.1 nM

## CUUACUCGUCUAGGAUAUCGAAUGCCAACAUGAGGAUCACCCAUGUGUGGGUUGAUCGUCUAGGCCGAGAAGGAGACUGCAAUC
[3]
  apparent Kd: 8.88 nM
[4]
  apparent Kd: 18.1 nM

## CUUGUGCUGACGGCCGCCACUUUAUGGGAGUCCUGUUCUGAUUGAUACAUGAGGAUCACCCAUGUAAGGACCGGGUCGUACCAUA
Designed as: OFF switch for tryptophan, no ligand
  apparent Kd: 18 nM
Ligand present: tryptophan, designed as: OFF switch for tryptophan
  apparent Kd: 22.3 nM

## GAAAACGAUCCCAAUACAUGAGGAUCACCCAUGUGGUGCAGUCAGGAUAUCACUACACCAAAACUUGAGAAGGGACACAUCGCC
[3]
  apparent Kd: 347 nM
[4]
  apparent Kd: 318 nM

## GAAUGUUGGAAGAAGGCACGCCCUGCAUGGCGGUGAGGAUAUUCCGUACUUGGAGUGGAAACAUGAGGAUCACCCAUGUAAGUA
[3]
  apparent Kd: 36.8 nM
[4]
  apparent Kd: 37 nM

## GAAUUUCGGAAGAAGGGACUCGAUCAGUUCAGGUCAGGAUAUUCACAUGAGGAUCACCCAUGUCCAUCAGCAUGACGUUUCCAC
[3]
  apparent Kd: 10.9 nM
[4]
  apparent Kd: 14.7 nM

## GACAACCACAUGAGGAUCACCCAUGUUUACAUACACAAGGGAAGAAGGGAACCUAAAGGAUCAAAUCAGGAUAUUCGUAUUGUA
[1]
  apparent Kd: 27 nM
[2]
  apparent Kd: 19.5 nM

## GACAGGAAAGGAUAUACAAAAUAGAUCAAACGCACACAAAGACAUGAGGAUCACCCAUGUAGAAGGUACUGACA
[3]
  apparent Kd: 11.3 nM
[4]
  apparent Kd: 9.76 nM

## GACAUGAGGAUCACCCAUGUAUGUGGGACUGCGCAUUGAUACUAGGAUAUCUGCCCAGACGUGUGAGAGAAGGAGUACGGUAAA
[1]
  apparent Kd: 74.7 nM
[2]
  apparent Kd: 56 nM

## GAGCGACUAUGAGAUUGGACAUGAGGAUCACCCAUGUGAGACAGAAGGGCCUUGGCGCCCGUGAGGCAGGAUAUGUACCAAGCA
[1]
  apparent Kd: 27.4 nM
[2]
  apparent Kd: 19.6 nM

## GAGGCAACGAUGGAGGAUAUACUAGGUAAUACAUGAGGAUCACCCAUGUGAGAAAGAGAGUACAUGUAGAAGGCCAGAUAUGCGGU
[1]
  apparent Kd: 30.5 nM
[2]
  apparent Kd: 11.8 nM

## GAUAAAGUAGGAUAUACAUGAGGAUCACCCAUGUAGAGAGGAGAGCGUGCGAGAACCAGUAGAAGGACUAAACA
[3]
  apparent Kd: 13.9 nM
[4]
  apparent Kd: 12.4 nM

## GAUACAUGAGGAUCACCCAUGUGGGAAAUUCAUCUCAUUAAGAAGGAUAUGCAUCUAAAACUGGAGCAGAAGGUCUGUAUCCCG
[3]
  apparent Kd: 87 nM
[4]
  apparent Kd: 55.9 nM

## GAUACUACAUAGAAGGUACCGAUGAGCAAUUAACAAUGUGCGGCAACAUGAGGAUCACCCAUGUGUAAGGAUAUAUGCAGAACA
[3]
  apparent Kd: 20.9 nM
[4]
  apparent Kd: 15.5 nM
